We go through seven compounds from ChEMBL document CHEMBL4808197, “Synthesis, docking, machine learning and antiproliferative activity of the 6-ferrocene/heterocycle-2-aminopyrimidine and 5-ferrocene-1H-Pyrazole derivatives obtained by microwave-assisted Atwal reaction as potential anticancer agents” (Bioorg Med Chem Lett, 2021).

What all share (assay type): functional, cell-based
For one test, the system named is B16-F10. As to the kind of experiment: Antiproliferative activity against mouse B16-F10 cells assessed as inhibition of cell proliferation.
For another test, the system named is A549. The test is described as follows: Antiproliferative activity against human A549 cells assessed as inhibition of cell proliferation.
Another test has as its system HCT-116. The test is described as follows: Antiproliferative activity against human HCT-116 cells assessed as inhibition of cell proliferation measured by MTT assay. In outline: (§1)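 Tumour cell panel: HCT116 (colorectal carcinoma), PC3 (prostate adenocarcinoma), HL60 (acute promyelocytic leukaemia), SNB19 (astrocytoma). Antiproliferative effect reported as half-maximal inhibitory concentration (IC50, µM) for each line.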

Another test deals with PC-3. As to the kind of experiment: Antiproliferative activity against human PC-3 cells assessed as inhibition of cell proliferation measured by MTT assay. An outline of the steps:
as §1
A general note: Tetrazolium assays rely on reduction of a dye to a coloured formazan, in cell work by metabolically active cells.

A further test deals with HL-60. The test is described as follows: Antiproliferative activity against human HL-60 cells assessed as inhibition of cell proliferation measured by MTT assay. In outline: as §1
Another test has as its system SNB-19. As to the kind of experiment: Antiproliferative activity against human SNB-19 cells assessed as inhibition of cell proliferation measured by MTT assay. In outline:
as §1

A further test deals with HeLa. The test is described as follows: Cytotoxicity against human HeLa cells assessed as inhibition of cell viability.

For orientation: IC50 means the concentration needed to halve the response being measured. As for `Cc1ccc(-c2cc(C(F)(F)F)nn2-c2ccc(S(N)(=O)=O)cc2)cc1` [CELECOXIB], the 50% inhibitory concentration (IC50) in the test with B16-F10 is 16.2 µM; with A549, 16.3 µM.

In the case of `Nc1nc(-c2ccccc2)cc(-c2ccc[nH]2)n1`, the half-inhibitory concentration (IC50) came out at 55.5 µM in the test on HCT-116, 81.5 µM with PC-3, 29.3 µM with HL-60 and 174 µM in the test with SNB-19.

Consider `Nc1nc(-c2ccccc2)cc(-c2cn(-c3ccccc3)nc2-c2ccc([N+](=O)[O-])cc2)n1`, for which the 50% inhibitory concentration (IC50) in the test with HeLa was 5.47 µM.

On to `Nc1nc(-c2ccc([N+](=O)[O-])cc2)cc(-c2cnn(-c3ccccc3)n2)n1`, for which the 50% inhibitory concentration (IC50) with HCT-116 is 133 µM; in the test with PC-3 it was over 200 µM; in the test with HL-60, over 200 µM; with SNB-19, 132 µM.

Take `Nc1nc(-c2ccccc2)cc(-c2cnn(-c3ccccc3)n2)n1`: the 50% inhibitory concentration (IC50) with HCT-116 was 120 µM; in the test with PC-3 it was 142 µM; in the test on HL-60, 66.5 µM; with SNB-19 it was over 200 µM.

As for `Nc1nc(-c2ccccc2)cc(-c2cccs2)n1`, the IC50 was 57 µM in the test on HCT-116, 33.6 µM with PC-3, 70.3 µM with HL-60 and 85.1 µM in the test with SNB-19.

Take `Nc1ccc(-c2cc(-c3cnn(-c4ccccc4)n3)nc(N)n2)cc1`: the IC50 with HCT-116 came out at 95.3 µM; in the test with PC-3, 58.2 µM; in the test on HL-60, 68.2 µM; with SNB-19 it was 106 µM.
